In one data set the test system is Plasmodium falciparum. Briefly: Antimalarial activity against Plasmodium falciparum NF54 infected in human erythrocytes assessed as reduction in [3H]hypoxanthine incorporation preincubated for 48 hrs followed by [3H]hypoxanthine addition measured after 24 hrs by liquid scintillation counting. The class given is functional, organism-based. Put shortly:
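Chloroquine-sensitive P. falciparum NF54 was tested in a modified [3H]hypoxanthine incorporation assay. Test compounds were run up to 20 μM, and fusidic acid was tested above that. Chloroquine, artesunate and fusidic acid served as positive controls. Compound purity was ≥95%. IC50 is the mean of at least 2 independent experiments.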

The test system of the next data set is CHO. Briefly: Cytotoxicity against CHO cells by MTT assay. The class given is cell-based. Conditions: Cricetulus griseus. Summed up: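 Mammalian Chinese hamster ovary (CHO) cell line, with emetine as the positive control. Test samples were of ≥95% purity. Cytotoxicity is reported as IC50.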
(Tetrazolium assays rely on reduction of a dye to a coloured formazan, in cell work by metabolically active cells.)

Data set [1] can be described thus: Selectivity index, ratio of IC50 for CHO cells to IC50 for Plasmodium falciparum NF54 infected in human erythrocytes. Format: toxicity, cell-based. The note with it: Chinese hamster, read-out: Ratio IC50. Summed up:
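SI was calculated as the IC50 against Chinese hamster ovary (CHO) cells divided by the IC50 against P. falciparum NF54. The NF54 value came from the [3H]hypoxanthine incorporation assay. Emetine was the positive control for CHO cytotoxicity.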

Usually IC50 stands for the point on the concentration scale where inhibition reaches its midpoint. Turning to `CC(=O)OC(C)(C)/C=C/C(=O)[C@](C)(O)[C@H]1[C@H](O)C[C@@]2(C)[C@@H]3CC=C4[C@@H](C[C@H](O)C(=O)C4(C)C)[C@]3(CO)C(=O)C[C@]12C` [CUCURBITACIN A], the IC50 in the data set on Plasmodium falciparum amounted to 2.92 µM; with CHO, 55.2 µM. The selectivity ratio in data set [1] amounted to 18.9. For `CC(=O)O[C@H]1C[C@@H]2[C@H]3CC[C@H]([C@H](C)CCCC(C)C)[C@@]3(C)CC[C@@H]2[C@@]2(C)CCC[C@@H](O)[C@]12O`, the IC50 in the data set with Plasmodium falciparum was > 20 µM. The same measure, in the same setting: for `COc1ccc2c(c1)CC[C@@H]1[C@@H]2CC[C@]2(C)C3(CC[C@@]12C=O)SCCS3` the value was > 20 µM; for `C[C@H]1[C@H](OC(=O)CCC(=O)O)O[C@@H]2O[C@@]3(C)CC[C@H]4[C@H](C)CC[C@@H]1[C@@]24OO3` [ARTESUNATE], 0.004 µM; for `CC(=O)O[C@@H]1CC[C@]2(C)[C@H]3CC[C@@]4(C)[C@@H]([C@@H](C)CCCC(C)C)CC[C@H]4[C@@H]3CC[C@@]2(O)[C@@H]1O`, > 20 µM. For `CC(=O)O[C@H]1CC[C@@]2(C)C(=CC[C@@H]3[C@H]4CCC[C@@]4(C)CC[C@H]32)C1`, the IC50 in the data set with Plasmodium falciparum was > 20 µM.

As to `COc1ccc2c(c1)CC[C@H]1[C@@H]2CC[C@@]2(C)[C@]13C=C[C@@]2(C(C)=O)[C@@H](S(=O)(=O)c1ccccc1)C3`, in the data set with Plasmodium falciparum, the IC50 was > 20 µM. Consider `C[C@H](CCC(=O)O)[C@H]1CC[C@H]2[C@@H]3[C@H](O)C[C@@H]4C[C@H](O)CC[C@]4(C)[C@H]3C[C@H](O)[C@]12C` [CHOLIC ACID], for which the IC50 in the data set on Plasmodium falciparum is > 20 µM. Regarding `C[C@@H]1CC[C@@]2(OC1)O[C@H]1C[C@H]3[C@@H]4CC[C@H]5C[C@@H](O)CC[C@]5(C)C4=CC(=O)[C@]3(C)[C@H]1[C@@H]2C`, the IC50 in the data set with Plasmodium falciparum was > 20 µM.

In the case of `CC(=O)O[C@H]1C(=O)C[C@@H]2C(=CC[C@H]3[C@@]2(C)C(=O)C[C@]2(C)C(C(C)=O)=CC[C@@]32C)C1(C)C`, the IC50 in the data set on Plasmodium falciparum came out at 19.8 µM. In the case of `COC(=O)CC[C@@H](C)[C@H]1CC[C@@H]2[C@H]3[C@H](OC(C)=O)C[C@H]4C[C@H](OC(C)=O)CC[C@]4(C)[C@H]3C[C@H](OC(C)=O)[C@@]21C`, the IC50 in the data set on Plasmodium falciparum amounted to 3.45 µM; with CHO, 141 µM. Also, the selectivity ratio in data set [1] was 40.9. On to `COc1ccc2c(c1)CC[C@@H]1[C@H]3[C@H](OCc4ccccc4)CC4(OCCO4)[C@H]3CC[C@@H]21`, for which the IC50 with Plasmodium falciparum came out at 7 µM. Regarding `CC1(C)CCC[C@H]2[C@]3(C)CC[C@]4(C)CCC[C@H]4[C@H]3C[C@@H](O)[C@@]21O`, the IC50 with Plasmodium falciparum came out at 15.8 µM. Consider `C[C@@H]1CC[C@@]2(OC1)O[C@H]1C[C@H]3[C@@H]4CC=C5C[C@@H](O)CC[C@]5(C)[C@H]4CC[C@]3(C)[C@H]1[C@@H]2C` [DISOGENIN], for which the IC50 in the data set on Plasmodium falciparum is > 20 µM. Turning to `CC(=O)O[C@H]1C[C@@]2(C)[C@@H](C[C@@H](O)[C@H]3[C@@]4(C)CC[C@@H](O)[C@@H](C)[C@@H]4CC[C@@]32C)/C1=C(\CCC=C(C)C)C(=O)O` [FUSIDIC ACID], the IC50 in the data set with CHO was determined as 194 µM. Turning to `CC(=O)O[C@@H]1C[C@@]2(C)[C@@H]3CC=C4[C@@H](CC(=O)C4(C)C)[C@]3(C)C(=O)C[C@]2(C)[C@H]1C(C)=O`, the IC50 with Plasmodium falciparum is > 20 µM.

`CC[C@H]1CC[C@@]2(C)[C@H]3C[C@H]4O[C@@]45[C@@H](CC[C@@H](O)C5(C)C)[C@@H]3C(=O)C[C@@]12C`: the IC50 in the data set with Plasmodium falciparum was > 20 µM.

On to `CC(=O)O[C@H]1CC[C@]2(C)[C@H]3CC[C@@]4(C)[C@H](CC[C@@H]4[C@H](C)CCCC(C)C)[C@@H]3C[C@@H](O)[C@]2(O)C1`, for which, in the data set with Plasmodium falciparum, the IC50 is > 20 µM. Regarding `CC(=O)O[C@@H]1C[C@H]2[C@@](C)(C(=O)C[C@]3(C)[C@@H](C(C)=O)CC[C@@]23C)[C@@H]2CCC(=O)C(C)(C)[C@@]12O`, in the data set on Plasmodium falciparum, the IC50 is > 20 µM.

As for `CC(=O)OC[C@@]12C(=O)C[C@@]3(C)[C@H](C(C)=O)CC[C@@]3(C)[C@@H]1C[C@H]1O[C@@]13[C@H]2CC[C@@H](OC(C)=O)C3(C)C`, the IC50 in the data set on Plasmodium falciparum was > 20 µM. Turning to `CC(=O)O[C@H]1C[C@@H](O)[C@]2(O)CC[C@@H]3[C@H]4CC[C@H]([C@H](C)CCCC(C)C)[C@@]4(C)CC[C@@H]3[C@@]2(C)C1`, the 50% inhibitory concentration (IC50) in the data set with Plasmodium falciparum is 13.1 µM. Still for that read-out and setting: for `CC(=O)O[C@H]1CC[C@@H]2[C@H]3CC[C@@]4(O)[C@H](CCC[C@@H]4O)[C@H]3CC[C@]12C` the value was > 20 µM. Regarding `CC(=O)OC(C)(C)/C=C/C(=O)[C@](C)(O)[C@H]1[C@@H](O)C[C@@]2(C)[C@@H]3CC=C4[C@@H](CC[C@H](O)C4(C)C)[C@]3(CO)C(=O)C[C@]12C`, the IC50 in the data set on Plasmodium falciparum was 1.76 µM; in the data set on CHO, 8.51 µM. The selectivity ratio in data set [1] came out at 4.83. As for `CC(=O)OC(C)(C)/C=C/C(=O)[C@](C)(O)[C@H]1[C@H](O)C[C@@]2(C)[C@@H]3CC=C4[C@@H](C[C@H](O)C(=O)C4(C)C)[C@]3(C)C(=O)C[C@]12C`, the IC50 amounted to 1.39 µM with Plasmodium falciparum and 1.99 µM in the data set with CHO. In addition, the selectivity ratio in data set [1] turned out to be 1.43. For the compound `CC(=O)[C@@]12O[C@@H]1C[C@H]1[C@H]3CC=C4[C@@H](CC[C@@H](O)C4(C)C)[C@]3(C)C(=O)C[C@@]12C`, the IC50 in the data set with Plasmodium falciparum was > 20 µM.

As to `CC(=O)O[C@H]1CC[C@@H]2[C@H]3C[C@@H](O)[C@@]4(O)CCCC[C@H]4[C@@H]3CC[C@]12C`, the 50% inhibitory concentration (IC50) in the data set with Plasmodium falciparum is > 20 µM. For `CC(=O)O[C@H]1CC[C@@H]2[C@@H]3C[C@H](OC(C)=O)[C@@]45O[C@@H]4CCC[C@]5(C)[C@H]3CC[C@]12C`, the IC50 in the data set with Plasmodium falciparum is > 20 µM. The same measure, in the same setting: for `CC(C)CCC[C@@H](C)[C@H]1CC[C@@H]2[C@@H]3C[C@H](O)[C@]4(O)C(=O)CCC[C@]4(C)[C@H]3CC[C@@]21C` the value was > 20 µM.

The values are drawn from ChEMBL document CHEMBL4261504, “Identification of steroid-like natural products as antiplasmodial agents by 2D and 3D similarity-based virtual screening” (Medchemcomm, 2017).
